# Xi reactivation: activators of inactive X chromosome reactivation, primary screen, imaging, XiGFP fibroblasts, GFP high-content imaging, set 2 | XiGFP mouse fibroblasts, % GFP-positive cells imaging, 3 d; cells co-treated with 5-aza-dC sensitizer; scaled so ellipticine positive control = 100% | activation, % at 7.58 µM | 0.055% of 360,000 active | AID 743238, 2013;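 active means mean normalized replicate activation at least 10% and every replicate at or above 10%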;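 further: 0% = median of on-plate neutral control wells and 100% = ellipticine 6 µM median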
#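 System: 68-5-11 XiGFP fibroblast line; Timing: 3 days compound exposure; Compound dosing: one concentration, pinned; Benchmarks: positive control ellipticine, 6 µM final; Buffer or medium: DMEM containing 5-aza-dC.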
# Arrestin-AP2 inh: inhibitors of beta-arrestin/AP2 binding, primary screen, biochemical, GPCR trafficking, flow cytometry. beta-arrestin 1 C-terminal peptide binding to AP2 beta2-adaptin appendage (human). FITC-arrestin peptide / GST-AP2 beads; AP2 beta2 appendage carries R879A mutation. inhibition, % at 10 µM. 0.31% of 340,000 active;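 active means inhibition above a set limit, near 3 SD of compounds lacking own fluorescence, cut at about 54% in these data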;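 further: plate controls were DMSO wells for no effect and 5 µM unlabelled arrestin peptide for full effect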
#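 System: GST-AP2 R879A bound to glutathione beads, E. coli-expressed. Also added: 50 nM FITC-arrestin peptide. Schedule: compound with beads 12 min RT, then probe 1 h RT. Signal: bead flow cytometry, FITC channel. Read-out basis: percent response.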
# T cell HTS: modulators of CD8 T cell-vesicle binding, primary screen, mouse 2C CD8+ T cells, flow cytometry | 0.068% of 330,000 active | 2C CD8+ T cell-vesicle binding; stronger effect = lower value | AID 2052, 2009 | response (vesicle binding), % at 7 µM;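 active means response, share of CD8 T cells binding vesicles, and their 90th percentile fluorescence all below set limits, cut at about 80% in these data, passing the limit was not always enough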;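 further: values below 100% mean blocked vesicle binding to the CD8+ T cells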
#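 Read-out – percent CD8+ FL2 mean versus row control · System – murine 2C transgenic CD8+ T lymphocytes · Times – 1.5 h cell–vesicle binding at 37 °C, then 20 min icy labelling · Control set – naked vesicles low, QL9 vesicles with vehicle high · Detection – cytometric PE anti-B7-1 and Alexa647 anti-CD8 signals after 1% paraformaldehyde fixation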
# NTR1 agonist: agonists of human NTR1, primary screen, imaging, U2OS cells, beta-arrestin-GFP, high content | NTR1-U2OS beta-arrestin-GFP spot imaging, agonist mode | activation, % at 20 µM | 0.17% of 330,000 active;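 active means activation at or above 40% of the spot to cytoplasm intensity ratio, with at least 20 cells analyzed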;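 further: 0% = DMSO without peptide and 100% = 100 nM NTR1 peptide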
# Target sequence (P30989 whole entry, looked up): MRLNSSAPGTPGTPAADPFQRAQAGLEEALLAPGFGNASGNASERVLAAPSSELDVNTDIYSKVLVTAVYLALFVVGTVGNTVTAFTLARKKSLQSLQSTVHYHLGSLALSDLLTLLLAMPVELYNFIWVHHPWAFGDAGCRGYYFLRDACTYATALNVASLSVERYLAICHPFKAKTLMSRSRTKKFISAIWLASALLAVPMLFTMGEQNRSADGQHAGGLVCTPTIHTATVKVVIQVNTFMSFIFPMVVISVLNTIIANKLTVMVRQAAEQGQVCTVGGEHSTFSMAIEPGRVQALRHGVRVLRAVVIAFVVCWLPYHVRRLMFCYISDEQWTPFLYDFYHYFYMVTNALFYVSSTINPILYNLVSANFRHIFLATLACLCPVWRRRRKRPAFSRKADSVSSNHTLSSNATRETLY
# MIN6 prolif: inducers of MIN6 beta-cell proliferation, primary screen, ATP luminescence, uHTS. MIN6 cells proliferation, ATPlite luminescence, 48 h; cells starved in 0.2% serum; 100% = growth in 10% serum. proliferation, % at 10 µM. 0.29% of 330,000 active. AID 2380, 2010;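 active means compounds whose signal lies at least 3.5 SD above the mean of all wells on their plate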;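 further: 0% = DMSO-treated cells in low-serum medium and 100% = 10% serum control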
# V-ATPase pH: regulators of yeast V-ATPase proton pumping, primary screen, pHLuorin cytosolic pH fluorescence; response, % at 10 µM; S. cerevisiae; 0.37% of 350,000 active; in the data active means response mostly above about 7.3%, no sharp cut-off; inactive means mostly below about 5.4%; further: actives read high
# Active calls of the source: *; i = inactive; nt = no result given. Sampled rows, rich in hits. Any-hit rate of the full collection: about 0.89%.
SMILES,Xi reactivation,Arrestin-AP2 inh,T cell HTS,NTR1 agonist,MIN6 prolif,V-ATPase pH
COc1ccc2c3c([nH]c2c1)[C@@H](CO)N(C(C)=O)CC31CN(C(=O)c2ccc3c(c2)OCO3)C1,0.4,nt,nt,nt,nt,nt
CNC(=O)C[C@H]1CC[C@H]2[C@H](COc3ccc(NC(=O)Nc4cc(C)cc(C)c4)cc3C(=O)N2C)O1,0.2,nt,nt,nt,nt,nt
CCOc1ccc(C2C=C(c3ccc(C)cc3)Nc3ncnn32)cc1 (centres undefined),nt,nt,30.4*,2.6,0.8,nt
CC(OC(=O)c1ccc2c(c1)OCO2)C(=O)NC1CCCCC1C (centres undefined),-0.1,25.2,nt,-0.5,2.1,-8.2
CS(=O)(=O)N(CC(=O)Nc1ccccc1C(=O)N1CCOCC1)c1ccc(F)c(Cl)c1,0.0,9.3,307.3,1.0,3.5,16.5*
CCSc1ccc([C@@H]2[C@@H]3C(=O)N(C)C(=O)[C@@H]3[C@]3(C(=O)OC)CCCCN23)cc1OC,0.0,3.0,0.0*,3.6,-5.0,0.2
CC(C)(C)NC(=S)N/N=C\c1ccc(-c2ccc([N+](=O)[O-])cc2)o1,66.4*,10.7,319.7,5.6,-3.5,-13.2
O=C(Nc1ccccc1)NC1(C(=O)N2CCN(c3ncccn3)CC2)CCCCC1,nt,6.1,0.0,-1.2,-1.7,15.8*
Cc1[nH]c2ccccc2c1/C=N/Nc1nc2ccccc2[nH]1,17.2*,14.6,426.1,11.2,-4.0,0.8
O=C(Cc1ccc(F)cc1)Nc1ccccc1Sc1ccccc1,0.0,-0.4,202.1,2.0,0.0,16.5*
c1cnc(N2CCN(c3nc4ccccc4n4cnnc34)CC2)nc1,nt,-2.7,105.1,8.3,-2.5,-1.5
CCCC(=O)N1CC2(CCN(C(=O)CC3CC3)CC2)c2c(n(C)c3cc(OC)ccc23)[C@@H]1CO,0.3,nt,nt,nt,nt,nt
O=C(NC1CCCCCCC1)C1c2ccccc2C(=O)N1Cc1ccco1 (centres undefined),nt,6.0,571.1,-1.7,4.3,5.4
Cc1ccc(S(=O)(=O)Nc2c(O)ccc3ccccc23)cc1,nt,6.7,33.2*,0.0,-4.3,6.5
CCSc1nnc(NC(=O)c2cccs2)s1,nt,27.6,176.2,0.8,-2.7,15.8*
COc1ccc(C(=O)N=C2CCC(C#N)=C3c4cc(OC)c(OC)cc4CCN23)cc1,-0.1,-6.7,213.9,2.1,7.2*,-0.3
CCNC(=O)Nc1ccc2c(c1)C(=O)N(C)[C@@H]1CC[C@H](CC(=O)NCc3ccc(F)cc3)O[C@H]1CO2,0.2,nt,nt,nt,nt,nt
CN(CC(=O)Nc1ccc(Cl)c(Cl)c1)CC(=O)Nc1ccc2c(c1)OCO2,120.4*,37.0,222.7,1.4,-6.4,3.0
COc1ccc(OC)c(-c2cc(C(=O)N3CCN(c4ccccc4)CC3)no2)c1,0.5,4.6,433.6,6.2,-3.4,18.5*
COC1OC2COC(c3ccccc3)OC2C(NC(C)=O)C1OC(C)=O (centres undefined),0.2,nt,nt,nt,nt,-2.1
CC(=O)N(C)C[C@@H]1Oc2ccc(N)cc2C(=O)N(C)C[C@@H]1C,0.3,nt,nt,nt,nt,nt
C[C@H]1CCCCO[C@H](CN(C)C(=O)Nc2cccc3ccccc23)[C@@H](C)CN([C@@H](C)CO)C(=O)c2cc(NC(=O)Cc3ccccc3)ccc2O1,0.2,nt,nt,nt,nt,nt
COc1ccc(S(=O)(=O)Nc2ccc3c(c2)CC(=O)N([C@H](C)CO)C[C@@H](C)[C@H](CN(C)Cc2ccc(Cl)c(Cl)c2)O3)cc1,0.0,nt,nt,nt,nt,nt
O=C(C1CC1)N1CC(=O)N2[C@@H](CO)[C@@H](c3ccc(C#Cc4cccc(F)c4)cc3)[C@@H]2C1,0.0,nt,nt,nt,nt,nt
O=C(c1ccccc1)N1CCN(CC(O)COCC2CC=CCC2)CC1 (centres undefined),nt,5.3,668.7,-1.2,-0.4,-0.4
SMILES,Xi reactivation,Arrestin-AP2 inh,T cell HTS,NTR1 agonist,MIN6 prolif,V-ATPase pH
CC(=O)Nc1ccc(S(=O)(=O)N2CCN(c3ccc(C)c(Cl)c3)CC2)cc1,0.2,3.2,478.6,-1.7,1.7,17.0*
CCCNC(=O)c1noc2c1CCc1ccccc1-2,0.3,-13.0,0.0,-4.1,-4.6,-2.2
CCCCCC(=O)N1C[C@@H](n2cc(-c3ccc(F)cc3)nn2)[C@H](O)C[C@@H]1c1ccc(Cl)cc1,-0.1,nt,nt,nt,nt,1.7
C(=C1/CCCC2=C1Nc1ncnn1C2c1ccccc1)/c1ccccc1 (centres undefined),nt,nt,323.2,72.8*,-6.1,nt
CC(=O)c1sc(NC(=O)CS(=O)(=O)c2ccccc2)nc1-c1ccccc1,0.0,39.2,249.5,-0.5,-1.3,18.4*
O=C(c1ccccc1CCc1ccccc1)N1CCCC1,0.0,-5.3,819.2,0.5,-2.7,40.2*
CC(C)(C)OC(=O)COc1cc(O)c2c(=O)cc(-c3ccccc3)oc2c1,0.2,15.6,446.7,2.4,-0.8,-0.9
O=C(NC1CCCC1)C1CC(c2ccc(F)cc2)=NO1 (centres undefined),nt,-1.6,0.0*,-1.1,-0.9,0.8
COc1ccc(NC(=O)N(C)C[C@@H]2OCCCC[C@@H](C)Oc3ccc(N(C)C)cc3C(=O)N([C@@H](C)CO)C[C@H]2C)cc1,-1.0,nt,nt,nt,nt,nt
CCC1CCCCN1CCCNC(=O)c1csc2c1CCCCC2 (centres undefined),0.0,7.7,405.7,-0.8,1.4,-1.9
COc1cc2c(cc1OC)C(c1ccc(-c3ccccc3Cl)o1)=NCC2,nt,9.0,440.9,58.2*,-5.4,2.8
CC[C@H](C)[C@@H](C(=O)NCCCCCCCCCCC(=O)N1CCN(C(=O)OC(C)(C)C)CC1)n1cc(CCCCN=C(NC(=O)OC(C)(C)C)NC(=O)OC(C)(C)C)nn1,nt,nt,474.3,62.8*,-7.8,nt
O=C(CBr)Nc1c2c(nn1-c1ccccc1)CSC2,0.0,-4.2,101.6,-1.6,-4.6,11.0*
CC(=O)/C(=N\Nc1ccccc1Cl)Sc1nnc(-c2ccccc2)n1-c1ccccc1,-0.1,-3.0,i,2.8,-0.6,-4.3
CCCCN(C)CCNS(=O)(=O)c1ccc2c(c1)n(C)c(=O)c(=O)n2C,-0.1,18.8,472.8,0.4,-3.5,18.1*
CCCCC(=O)N/N=C/c1ccc(-c2ccc([N+](=O)[O-])cc2)o1,0.1,39.1,298.8,4.8,1.5,-0.9
CCCCNC(=O)/C(C#N)=C/c1ccc2c(c1)OCCO2,0.1,18.4,0.0*,-0.2,0.0,4.0
Cc1cc(C(=O)CS(=O)(=O)c2ccc(F)cc2)cc(C)c1O,0.0,66.8*,273.4,-1.4,-1.1,-0.3
C[C@@H]1CN([C@@H](C)CO)C(=O)c2cc(NC(=O)C3CCCCC3)ccc2O[C@@H](C)CCCCO[C@H]1CN(C)S(C)(=O)=O,-1.2,nt,nt,nt,nt,nt
COc1ccc(-c2cc(C(F)F)n3ncc(C(=O)N4CCN(C)CC4)c3n2)cc1,nt,-1.0,690.7,0.4,-1.7,-0.8
Cc1ccc(S(=O)(=O)N2CCN(C(=O)c3ccc4nc[nH]c4c3)CC2)cc1,0.0,28.4,248.0,0.2,0.1,14.8*
